According to the EternaBench riboswitch data:

System: MS2 coat protein
Experiment: apparent Kd, MS2 coat protein; higher = weaker binding; RNA-MaP array; FMN 200 µM where present
Method in brief: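 Designs were transcribed by stalled E. coli RNA polymerase on Illumina sequencing-chip clusters. They were titrated with SNAP-549-labelled MS2 coat protein from 0.7 or 1.5 nM, doubling to 3 µM, without and then with constant ligand. Buffer: 100 mM Tris-HCl pH 7.5, 80 mM KCl, 4 mM MgCl2, BSA, DTT, yeast tRNA, Tween-20. Green signal was normalised to red-channel RNA signal and control-cluster median Fmax. Apparent Kd is the median of filtered per-cluster binding-curve fits.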

[1] = designed as: ON switch for flavin mononucleotide, no ligand
[2] = ligand present: flavin mononucleotide, designed as: ON switch for flavin mononucleotide
[3] = designed as: OFF switch for flavin mononucleotide, no ligand
[4] = ligand present: flavin mononucleotide, designed as: OFF switch for flavin mononucleotide

Sequence | apparent Kd [1] [nM] | apparent Kd [2] [nM] | apparent Kd [3] [nM] | apparent Kd [4] [nM]
AUGGAUAUCACAGGAUAUGCUAUGGAUACCAUAGCAGAAGGGUGAUCCAUCCUAUGUAAAUACAUGAGGAUCACCCAUGUGUCC | 50 | 35.7 |  | 
GGGUGACAUGAGGAUCACCCAUGUCAGGAUAUGGGCCCGGGUUUGAAAGGGCCCGGGCCCAGAAGGGACUGCCC |  |  | 55.3 | 127
GUCGGGUGGGUAGGAUAUGGCUAUGUCUCAUUGCUAGAAGGACCAACUGCUACAUGAGGAUCACCCAUGUCGUAGUGCACCCGG | 149 | 27.5 |  | 
AAUAACAGAGGAUAUACUAUUUUAUGUGUUUGUUGUUUUGAACAUGAGGAUCACCCAUGUAGAAGGCUGAAUGA |  |  | 28.8 | 30.7
CCCAAGUCAGGAUAUGGAACACAGAGACAUCUCUGUGCCCACCAGAAGGGACAUGAGGAUCACCCAUGUGAUGA |  |  | 64.4 | 296
UUUGUGUCAGGAUAUGAGUAGUAGAACAAUAGUACUACUACUCAGAAGGGACAUGAGGAUCACCCAUGUUCCUC |  |  | 19.3 | 88.3
CAGAAGUCAGGAUAUCCUGCUCGUCACUUGCGUGAUGAGUAGGAGAAGGGACAUGAGGAUCACCCAUGUAAAGC |  |  | 53.8 | 65.2
AAGACUAGAGGAUAUACAUGAGGAUCACCCAUGUAACUGUCAGAAAACUGACGGAGAUGUAGAAGGCUAGUCAA |  |  | 17.7 | 34.7
UUUUUAGCAGGAUAUAUCCACGACCACAUGAGGAUCACCCAUGUGGCCGCUUGAGGUUGUAUAGAAGGGCUUUUUU |  |  | 14 | 14.8
GUCAGCUCGUGAGGAUAUAUAUUAACAUGAGGAUCACCCAUGUAAGAUCAGCUUCGGCAGUUAAUAUAGAAGGCACGAGCUGAC |  |  | 168 | 188
CGUUUAUAUAUGGGUUUAUAUUAUGAGGAUAUCAAUAUUUAAUACAUGAGGAUCACCCAUGUUACUGAGAAGGCAUAAUUAACG |  | 6.99 |  | 
ACAAGAUCAGGAUAUACAUGAGGAUCACCCAUGUAUUUCAAAAAGGGACUUUCUUAAUGUAGAAGGGAUCUUGU |  |  | 22.5 | 94.4
GCGUAUGAGCAGGAUAUCCGACGGGAAUCCAAAGGAGAAGGGCUCACAUGAGGAUCACCCAUGUGGUCCUAAAC |  |  | 20.2 | 101
CUUUUGUGAGGAUAUCUGUAGUAAAAAAAUAAAAUUACUACUGAGAAGGCACAUGAGGAUCACCCAUGUUCCUC |  |  | 39.6 | 181
GGCAUAAACGAGGAUAUCGUAUCGGAAACGAUACGAGAAGGUGUAACAUGAGGAUCACCCAUGUUCCUCAAGCC |  |  | 36.7 | 34.8
AAACACGGACAUGAGGAUCACCCAUGUGGCGAAAGCCUUGGGAGAAGGCCGAUUGCAAAGCAAUCGGAGGAUAUCCAUACCGUG | 17.8 | 6.03 |  | 
CCUUUGUCAGGAUAUCAGUACAGGUCGAGUUUAGACCUGUUUGAGAAGGGACAUGAGGAUCACCCAUGUAAAAC |  |  | 125 | 161
AAUGGCAUAGAGAAGGCGCCGCAGCUCUUCCUCCCAUCCCAACGACAUGAGGAUCACCCAUGUAGCGAGGAUAUCUAUACCGUU |  |  | 6.91 | 14.1
AAAAGACAUGAGGAUCACCCAUGUCAGGAUAUCUUCCGUAGGCCGAAUGGCUUCCGGUGGAGAAGGGACAUCGG |  |  | 50.7 | 104

Sequence | apparent Kd [1] [nM] | apparent Kd [2] [nM] | apparent Kd [3] [nM] | apparent Kd [4] [nM]
GGAGCACGCACAGGAUAUCCGGCGACGCUCGUCGGAGAAGGGUGACAUGAGGAUCACCCAUGUACGUGCAACUCAGUUUGAGAG | 43.6 | 36.1 |  | 
GAGUAGUUGAAAGGAUAUGCAUUGUUAUAGAAUGCAGAAGGUUCUAACAUGAGGAUCACCCAUGUAGGACUAUUCCUGUGUAUC | 12.1 | 9.82 |  | 
GUCAGCUCGUGAGGAUAUACAACACUGCUUCGGCAGUGUAUUAAGAUCACAUGAGGAUCACCCAUGUAGAAGGCACGCGCUGAU |  |  | 12.9 | 292
AAUUAACAUGAGGAUCACCCAUGUGAGGAUAUGGUAUUAUUUGGACAGUUAUGAUAUACCAGAAGGCACAUAUA |  |  | 63.4 | 108
AACCUAUUACAGAAGGCCAGCUACAUGAGGAUCACCCAUGUCGAGUCAUGGAGGAUAUGUAGUAAUUCACUCACAGAUGAGUAC | 28.9 | 5.78 |  | 
UUAAAUCAUGUAGGAUAUGCAUGGCGAAGCUACGCAGAAGGACAUGAGGAUCACCCAUGUUAUAGCUACCCAGUACGGUGGCAA |  |  | 95.5 | 251
AGAAAGUCAGGAUAUCAGAAACUAGUCGAAACGACUAGAAAUGAGAAGGGACAUGAGGAUCACCCAUGUAAGAA |  |  | 29.7 | 43.4
UGGCUGAGUCGAGGAUAUGAUCUUCAUAUAUAUACAUGAGGAUCACCCAUGUAUAAUUACAUGGAUCAGAAGGCGACUCAGCCA | 31.6 | 11.5 |  | 
UUUACAUGAGGAUCACCCAUGUCUUGCAAGAUGAGUUCUGGUGAGGAUAUACAUGAUAAAGAACUGUAGAAGGCACUGGGUACA | 305 | 362 |  | 
ACCUUACAUGAGGAUCACCCAUGUUAGGAUAUCUCGCCCGCGCAAACACAGCGCAGGCAGAGAAGGGACGCGGG |  |  | 31.8 | 32.8
UGAUAGGACAGAGGAUAUACCGAUAGGAUCUACUAUCGAAGAAUCCUUACAUGAGGAUCACCCAUGUAGAAGGCUGUCCUAUCU |  |  | 20.4 | 29.6
GGGAGACAUGAGGAUCACCCAUGUGAAAACGUGCGAGGAUAUCUAUGGAAACCAUACUGUAGAGAAGGCGUUUGUC | 88.4 | 46.6 |  | 
UGGUACAUGGGAGGAUAUAGGUUGAUAACAUGAGGAUCACCCAUGUUAAAUAAGCCGAGAGGCUACUAGAAGGCCCAUGUACCU | 4.73 | 4.75 |  | 
UGGUACGAGGGAGGAUAUGGGAAGAUACAUGAGGAUCACCCAUGUUUAAGAAUGCCGAGAGGCAACUAGAAGGCCCUAGUACCU | 583 | 21.9 |  | 
GACUACGAGGGAGGAUAUCCUCAUUAAAAUGGUGGAGAAGGCCCUCUACAUGAGGAUCACCCAUGUAUCGCUAUAGUCAGAAAU | 10.8 | 6.53 |  | 
AGCAGACGAGGAUAUAGAUUUAAGUACAUGAGGAUCACCCAUGUACACAUGUAUUUAGAUUUAGAAGGCGUCUGCU |  |  | 666 | 664
GCAGCUCCUGACAUGAGGAUCACCCAUGUUUAAUUAUUAAAUCAGGAUAUCCUUUCGAAACGAAAGGAGAAGGGAUAAGCUGCU | 4.81 | 4.94 |  | 
AAGAAACAUGAGGAUCACCCAUGUCACCUCACACGAGGAUAUCUGAAUCGAUUAGAUUACGGAGAAGGCGUGAGAA | 30.2 | 18.3 |  | 
GGAUUUACUGAGGAUAUUGCAUCACCCGACUGAUAAGAAGGCAGAACAUGAGGAUCACCCAUGUGGGUCGUCAA |  |  | 21.9 | 28.2

Sequence | apparent Kd [1] [nM] | apparent Kd [2] [nM] | apparent Kd [3] [nM] | apparent Kd [4] [nM]
GCCUUAUCUGUCAGGAUAUACAUUUUUUUUUUUUUGUAGAAGGGACAUGAGGAUCACCCAUGUACAUUACAUUG |  |  | 42.4 | 42.9
AAAGUUGGUAGGCCCUCGGAACAUGAGGAUCACCCAUGUAAGGAGGAUAUGCCCGGUACCCGCUGGCAGAAGGCCUUAUAAUAA |  |  | 10.5 | 61.6
AACAGCUCGUCAGGAUAUAUUAUCUUUUAAUGUAUUAAUGUACAUGAGGAUCACCCAUGUUGUUUGUAGAAGGGACGAGCUGAA |  |  | 8.88 | 9.34
AAUUGGAUCCAGAAGGCAUGGACGACCCGUCACAUUAACAUGAGGAUCACCCAUGUAAAAAUACAUGAGGAUAUGGAUCCUAAA | 41.3 | 7.43 |  | 
UCAUGACAUGAGGAUCACCCAUGUCAGGAUAUCUACAGAACCUCAUGUAAAAAACUGUAGAGAAGGGAUAUGAA |  |  | 22 | 25
ACGGUCUUGUCAGGAUAUACAUGAGGAUCACCCAUGUAAUGCGGGUAGGAUAACAAGUCACUUAGGUAGAAGGGACAAGGGACU |  |  | 22.1 | 54.6
GUGAGAAUAGGAGGAUAUAUACAACAUGAGGAUCACCCAUGUACCCGUGUAGUAGAAGGUUUGUUUAUAUAUAAUAUUAUAUUU | 20.2 | 18.7 |  | 
CUUGGGUGGCUGGAGGAUAUUCGAGUGGUAACAUGAGGAUCACCCAUGUGUCGCGCGGUACACGAGGAGAAGGCUGGCGGCCGGC | 146 | 54.6 |  | 
ACUGUCCGAGAGAAGGGAACAUGAGGAUCACCCAUGUUACCUCACCUGGUGACGGAACUCCAAGUUCAGGAUAUCUCGGGCGGC |  |  | 5.14 | 7.59
GGUUUGCGGCAGGAUAUCCAUCCGCGGUGUGGUGGAGAAGGGCUGACAUGAGGAUCACCCAUGUGCGUCCUGGG |  |  | 33.8 | 71.7
GAAUAAUUGAUCCAAUUUAACUACAUGAGGAUCACCCAUGUGCAGGAUAUCGUAAUAUUUAUUUUCGAGAAGGGCAAGAACGGU |  |  | 162 | 320
GAAUAACAUGAGGAUCACCCAUGUGAUUCGCAUGUAGGAUAUGGGCACGCGCCCGCGUGUCCAGAAGGACAGGCUA | 154 | 130 |  | 
UGGUACUAGGGAGGAUAUGGGAAGAUACAUGAGGAUCACCCAUGUUUAAGAAUGCCGAGAGGCAACUAGAAGGCCAUAGUACCU | 405 | 22 |  | 
AACAGUACAGGAUAUACAUGAGGAUCACCCAUGUGAGAAACCACUGGCGUACCAGAAAGUAGAAGGGUACUGGA |  |  | 79.7 | 97.8
GCGUUGAACGAGAAGGCCACUACAUGAGGAUCACCCAUGUCGUGGAGUAUUGGAGGAUAUCGAUCGGCGUCUCAUGAGGACAUA |  |  | 5.34 | 5.62
ACUUUACGAGGAUAUACUGUCGGGCCUCGGGCAUACAUGCGACAUGAGGAUCACCCAUGUAGAAGGCGUUUACU |  |  | 29.5 | 92
AAUAACAGAGGAUAUACUGUUUUAUGUGUUUAUUGUUUUAAACAUGAGGAUCACCCAUGUAGAAGGCUGAAUAA |  |  | 27.4 | 27.8
AGCUGGAGAGGAUAUACGUAAGUGAAAAAAGUCUGAUAACUACAUGAGGAUCACCCAUGUAGAAGGCUCUGGCA |  |  | 19.3 | 33.2
